In brackets after ≈: the same amount, converted by molar mass.

Holding throughout (type): functional
Holding throughout (settings): read-out: ED50 (the source's name)

For one test, the system named is HeLa. Description: Cytotoxicity against human HeLa cells by methylene blue staining method. An outline of the steps:
(§1)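 Tumor cells cultured in RPMI-1640 medium and exposed to test sample for 72 h. Growth inhibition read by methylene blue staining (absorbance). ED50 taken as the concentration giving 50% reduction of absorbance relative to untreated cells.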

The test system of another test is KB. Description: Cytotoxicity against human KB cells by methylene blue staining method. An outline of the steps: as §1
A short description of test [1]: Cytotoxicity against human HEPA 59T/VGH cells by methylene blue staining method. An outline of the steps: as §1

Turning to `C=C1C(=O)O[C@H]2/C=C(/COC(C)=O)[C@@H](O)C[C@H]3O[C@@]3(C)C[C@@H](OC(=O)/C(C)=C/C)[C@@H]12`, the results for the EC50 (in the test with HeLa; with KB; in test [1]) were 7.5 µg/mL (≈ 17.8 µM), 4.3 µg/mL (≈ 10.2 µM) and 7 µg/mL (≈ 16.6 µM), respectively.
In the case of `C=C1C(=O)O[C@H]2/C=C(/C)[C@H](O)C[C@H]3O[C@@]3(C)C[C@@H](OC(=O)/C(C)=C/C)[C@@H]12`, the EC50 amounted to 3.1 µg/mL (≈ 8.55 µM) with HeLa, 3.2 µg/mL (≈ 8.83 µM) with KB and 4.4 µg/mL (≈ 12.1 µM) in test [1].
For `COc1cccc2c1C(=O)c1c(O)c3c(c(O)c1C2=O)C[C@@](O)(C(=O)CO)C[C@@H]3O[C@H]1C[C@H](N)[C@H](O)[C@H](C)O1` [DOXORUBICIN], in that order: 0.14 µg/mL (≈ 0.258 µM), 0.15 µg/mL (≈ 0.276 µM) and 0.19 µg/mL (≈ 0.35 µM).
Take `C=C1C(=O)O[C@@H]2/C=C(\C)C(=O)/C=C/[C@](C)(O)C[C@@H](OC(=O)/C(C)=C/C)[C@@H]12` [EUPAHELIANGOLIDE A]: the EC50 in the test with HeLa came out at 3.3 µg/mL (≈ 9.16 µM); in the test on KB, 3.5 µg/mL (≈ 9.71 µM); in test [1], 3.5 µg/mL (≈ 9.71 µM).
Consider `C=C1C(=O)O[C@H]2[C@H]1[C@H](OC(=O)/C(C)=C/C)CC(=C)[C@H](O)[C@@H]1O[C@@H]1[C@]1(C)O[C@H]21` [EUPAKIRUNSIN A], for which the EC50 with HeLa was found to be 8.9 µg/mL (≈ 23.6 µM); with KB, 5.5 µg/mL (≈ 14.6 µM); in test [1] it was 4.4 µg/mL (≈ 11.7 µM).
For `C=C1C(=O)O[C@H]2/C=C(\C)[C@H](O)/C=C\[C@](C)(O)C[C@@H](OC(=O)/C(C)=C/C)[C@@H]12` [EUPAKIRUNSIN B], in that order: more than 20 µg/mL, more than 20 µg/mL and more than 20 µg/mL.
As to `C=C1C(=O)O[C@H]2[C@H]1[C@H](OC(=O)/C(C)=C/C)C[C@H](C)[C@H](O)CC(=O)[C@]1(C)O[C@H]21` [EUPAKIRUNSIN C], the EC50 with HeLa worked out at 7.1 µg/mL (≈ 18.8 µM); in the test on KB, 8.1 µg/mL (≈ 21.4 µM); in test [1], 8.6 µg/mL (≈ 22.7 µM).
`C=C1C(=O)O[C@H]2/C=C(\C)[C@]3(O)CC[C@](C)(C[C@@H](OC(=O)/C(C)=C/C)[C@@H]12)O3` [EUPAKIRUNSIN D]: the results for the EC50 (with HeLa; in the test on KB; in test [1]) were 5.8 µg/mL (≈ 16 µM), 4.8 µg/mL (≈ 13.2 µM) and 5 µg/mL (≈ 13.8 µM), respectively.
For `C=C1C(=O)O[C@H]2/C=C(\C)C(=O)[C@@H]3O[C@H]3[C@](C)(O)C[C@@H](OC(=O)/C(C)=C/C)[C@@H]12` [EUPAKIRUNSIN E], the EC50 (in the test with HeLa; with KB; in test [1]) was more than 20 µg/mL throughout.
Regarding `C=C1C(=O)O[C@H]2/C=C(/C)[C@@H](O)C[C@H]3O[C@@]3(C)C[C@@H](OC(=O)/C(C)=C/C)[C@@H]12` [HELIANGIN], the figures for the EC50 (in the test on HeLa; in the test with KB; in test [1]) were 4.4 µg/mL (≈ 12.1 µM), 1.8 µg/mL (≈ 4.97 µM) and 2 µg/mL (≈ 5.52 µM), respectively.

Source of the values: ChEMBL document CHEMBL1158764, “Cytotoxic sesquiterpene lactones from Eupatorium kiirunense, a coastal plant of Taiwan” (2005).
